Consider 14 molecules from ChEMBL document CHEMBL1124503, “The role of position 4 in angiotensin II antagonism: a structure-activity study” (J Med Chem, 1989).

The species entered for test [1] is Oryctolagus cuniculus. Put plainly: Agonist, ''ANG II-like'' activity was measured in the in vitro rabbit aorta strip assay; + = mixed agonist-antagonist effects seen above 100n g/mL. It counts as functional. The procedure, abridged: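 Isolated rabbit aorta strip (method of Rioux et al.); contractile agonist activity expressed as percent of the response to ANG II.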

For test [2], the species on record is Oryctolagus cuniculus. Put plainly: Antagonist activity pA2, was measured in the in vitro rabbit aorta strip assay; + = mixed agonist-antagonist effects seen above 100n g/mL. The format is functional. Put shortly: (§1)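 Isolated rabbit aorta strip (method of Rioux et al.); pA2 against the ANG II dose-response curve, determined at low antagonist doses within the competitive-inhibition range.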

Test [3] is filed under the species Rattus norvegicus. The test can be described thus: Antagonist activity pA2, was measured in the in vitro rat uterus strip assay. It counts as functional. The settings on record: read-out: pA2 (converted).
Test [4] concerns Angiotensin II receptor (Oryctolagus cuniculus). The test can be described thus: Angiotensin II-like agonist activity, measured in the in vitro rabbit aorta strip assay.
Test [5] concerns Rattus norvegicus. The test can be described thus: Residual ANG II-like antagonist activity, ID50 was measured in vivo, in the rat blood pressure assay; + means slight antagonist effect. The settings on record: filed as antagonist. It counts as functional, organism-based.
Test [6] concerns the target Angiotensin II receptor (Rattus norvegicus) (UniProt P29089+P25095+P35351). The test can be described thus: In vivo blood pressure increase produced by a 1 ug bolus i.v. The format is functional, organism-based. Put shortly:
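Rat blood pressure assay (Regoli et al.); agonist activity read as the mmHg rise in blood pressure after a 1 μg intravenous bolus of compound.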

The species entered for test [7] is Oryctolagus cuniculus. Put plainly: Antagonist activity pA2, was measured in the in vitro rabbit aorta strip assay. The format is functional. The note with it: read-out: pA2 (converted). Put shortly: as §1
The subject of test [8] is Rattus norvegicus. Put plainly: Residual ANG II-like antagonist activity, ID50 was measured in vivo, in the rat blood pressure assay. It counts as functional.
Test [9] deals with Rattus norvegicus. Put plainly: Residual ANG II-like antagonist activity, ID50 was measured in vivo, in the rat blood pressure assay; Partial angonist. The format is functional, organism-based. The note with it: filed as partial agonist.

Where a SMILES comes first, the peptide text is derived from it. [ ]: non-standard residue; d: D form. Phe(4-NO2) = N[C@@H](Cc1ccc([N+](=O)[O-])cc1)C(=O)O; Phe(4-F) = N[C@@H](Cc1ccc(F)cc1)C(=O)O; Phe(4-I) = N[C@@H](Cc1ccc(I)cc1)C(=O)O; Sar = CNCC(=O)O

With `CC[C@H](C)[C@H](NC(=O)[C@H](Cc1ccc([N+](=O)[O-])cc1)NC(=O)[C@@H](NC(=O)[C@H](CCCN=C(N)N)NC(=O)CNC)C(C)C)C(=O)N[C@@H](Cc1c[nH]cn1)C(=O)N1CCC[C@H]1C(=O)N[C@@H](Cc1ccccc1)C(=O)O` (H-[Sar]RV[Phe(4-NO2)]IHPF-OH), in the test filed under Oryctolagus cuniculus [1], the Activity result is on record as “mixed agonist-antagonist effects seen above 100n g/mL”. Besides, the pA2 result in the test listed under Oryctolagus cuniculus [2] was “mixed agonist-antagonist effects seen above 100n g/mL”.
In the case of H-DRVYIHPC-OH, the Kb in the test listed under Rattus norvegicus [3] was 6.03 nM.
Take `CC[C@H](C)[C@H](NC(=O)[C@@H]1CCCN1C(=O)[C@H](Cc1c[nH]cn1)NC(=O)[C@@H](NC(=O)[C@H](Cc1ccc(O)cc1)NC(=O)[C@@H](NC(=O)[C@H](CCCN=C(N)N)NC(=O)[C@@H](N)CC(=O)O)C(C)C)[C@@H](C)CC)C(=O)O`: in the test listed under Rattus norvegicus [3], the Kb was 5.01 nM.
With `CC[C@H](C)[C@H](NC(=O)[C@H](Cc1ccc(F)cc1)NC(=O)[C@@H](NC(=O)[C@H](CCCN=C(N)N)NC(=O)[C@@H](N)CC(=O)O)C(C)C)C(=O)N[C@@H](Cc1c[nH]cn1)C(=O)N1CCC[C@H]1C(=O)N[C@@H](Cc1ccccc1)C(=O)O` (H-DRV[Phe(4-F)]IHPF-OH), the Kb in the test filed under Rattus norvegicus [3] is 501 nM.
In test [4], H-DRVFIHPF-OH yielded an Activity of 11%. Further, the ID50 result in the test on Rattus norvegicus [5] is given as “Partial antagonist”. Also, the Blood pressure in test [6] was 20 mmHg.
Turning to H-DRVFIHPY-OH, in the test listed under Rattus norvegicus [3], the Kb was 240 nM.
Turning to `CC[C@H](C)[C@H](NC(=O)[C@@H]1CCCN1C(=O)[C@H](Cc1c[nH]cn1)NC(=O)[C@@H](NC(=O)[C@H](Cc1ccccc1)NC(=O)[C@@H](NC(=O)[C@H](CCCN=C(N)N)NC(=O)CNC)C(C)C)[C@@H](C)CC)C(=O)O` (H-[Sar]RVFIHPI-OH), the Kb in the test listed under Oryctolagus cuniculus [7] was 3.16 nM. In test [4], this molecule came in with an Activity of 0%. In the test with Rattus norvegicus [8], the ID50 came out at 80 ng min-1 rat-1. The Blood pressure in test [6] worked out at 2.7 mmHg.
The like results for `CCOc1ccc(C[C@H](NC(=O)[C@@H](NC(=O)[C@H](CCCN=C(N)N)NC(=O)CNC)C(C)C)C(=O)N[C@H](C(=O)N[C@@H](Cc2c[nH]cn2)C(=O)N2CCC[C@H]2C(=O)N[C@H](C(=O)O)[C@@H](C)CC)[C@@H](C)CC)cc1` were, in that order, greater than 1000 nM, 0%, greater than 1000 ng min-1 rat-1 and 5 mmHg.
Consider `CC[C@H](C)[C@H](NC(=O)[C@H](Cc1ccc(F)cc1)NC(=O)[C@@H](NC(=O)[C@H](CCCN=C(N)N)NC(=O)CNC)C(C)C)C(=O)N[C@@H](Cc1c[nH]cn1)C(=O)N1CCC[C@H]1C(=O)N[C@H](Cc1ccccc1)C(=O)O`, for which the Kb in the test filed under Oryctolagus cuniculus [7] was 141 nM. Moreover, the Activity in [4] amounted to 0%. In addition, the ID50 in the test on Rattus norvegicus [8] came to 50 ng min-1 rat-1. Besides, the Blood pressure in test [6] is 10 mmHg.
With `CC[C@H](C)[C@H](NC(=O)[C@H](Cc1ccc(I)cc1)NC(=O)[C@@H](NC(=O)[C@H](CCCN=C(N)N)NC(=O)CNC)C(C)C)C(=O)N[C@@H](Cc1c[nH]cn1)C(=O)N1CCC[C@H]1C(=O)N[C@@H](Cc1ccccc1)C(=O)O` (H-[Sar]RV[Phe(4-I)]IHPF-OH), in the test filed under Oryctolagus cuniculus [7], the Kb is 251 nM. Moreover, the Activity in [4] was 0%. Also, the Blood pressure in test [6] was 80 mmHg. Besides, in the test with Rattus norvegicus [9], the ID50 entry was “Partial agonist”.
On to `CC[C@H](C)[C@H](NC(=O)[C@@H]1CCCN1C(=O)[C@H](Cc1c[nH]cn1)NC(=O)[C@@H](NC(=O)[C@H](Cc1ccc(F)cc1)NC(=O)[C@@H](NC(=O)[C@H](CCCN=C(N)N)NC(=O)CNC)C(C)C)[C@@H](C)CC)C(=O)O` (H-[Sar]RV[Phe(4-F)]IHPI-OH), for which the Kb in the test listed under Oryctolagus cuniculus [7] is 158 nM. Also, the Activity in test [4] is 0%. In the test with Rattus norvegicus [8], the ID50 turned out to be 750 ng min-1 rat-1. Besides, the Blood pressure in test [6] worked out at 0 mmHg.
`CC[C@H](C)[C@H](NC(=O)[C@@H]1CCCN1C(=O)[C@H](Cc1c[nH]cn1)NC(=O)[C@@H](NC(=O)[C@H](Cc1ccc(OC)cc1)NC(=O)[C@@H](NC(=O)[C@H](CCCN=C(N)N)NC(=O)CNC)C(C)C)[C@@H](C)CC)C(=O)O`: the Kb in the test filed under Oryctolagus cuniculus [7] is 79.4 nM. Moreover, in [4], the Activity worked out at 0%. In addition, the ID50 in the test with Rattus norvegicus [8] was determined as 100 ng min-1 rat-1. The molecule further came in with a Blood pressure in test [6] of 3 mmHg.
The molecule `CCOc1ccc(C[C@H](NC(=O)[C@@H](NC(=O)[C@H](CCCN=C(N)N)NC(=O)CNC)C(C)C)C(=O)N[C@H](C(=O)N[C@@H](Cc2c[nH]cn2)C(=O)N2CCC[C@H]2C(=O)N[C@@H](Cc2ccccc2)C(=O)O)[C@@H](C)CC)cc1` gave an Activity in test [4] of 0.1%. Besides, in the test filed under Rattus norvegicus [3], the Kb is greater than 1000 nM. For the same molecule, the ID50 in the test with Rattus norvegicus [8] was found to be 150 ng min-1 rat-1. This molecule yielded a Blood pressure in test [6] of 2.5 mmHg.
In the case of `CC[C@H](C)[C@H](NC(=O)[C@H](Cc1ccc(OC)cc1)NC(=O)[C@@H](NC(=O)[C@H](CCCN=C(N)N)NC(=O)CNC)C(C)C)C(=O)N[C@@H](Cc1c[nH]cn1)C(=O)N1CCC[C@H]1C(=O)N[C@@H](Cc1ccccc1)C(=O)O`, the Kb in the test filed under Oryctolagus cuniculus [7] was 79.4 nM. In test [4], the Activity was 0%. For the same molecule, in the test with Rattus norvegicus [8], the ID50 stood at 250 ng min-1 rat-1. Also, the Blood pressure in test [6] stood at 20 mmHg.
